Bioassay records (PubChem BioAssay)
Rows were chosen to be rich in hits. Some 3.9% of all compounds tested hit in one or more screens of this group.
TAAR1 antag: human TAAR1 antagonism. Q96RJ0. CHO RD-HGA16 TAAR1, Fluo-8 calcium fluorescence, antagonist. inhibition, % at 3 µM. 360,000 compounds, 1.5% hits;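 active = inhibition above a per-plate cutoff, the mean inhibition of test compounds on that plate plus 3 SD, cut at about 49% in these data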;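 note: 0% = DMSO plus EC80 beta-PEA response and 100% = DMSO alone without agonist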
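Assay system: CHO-derived RD-HGA16 cells stably expressing human TAAR1 plus Gα16. Timing: 140 s kinetic read after compound, 140 s after agonist. Technique: kinetic Fluo-8 calcium fluorescence measurement. Measure: % inhibition of agonist calcium response.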
OX1R antag-1: blocks the human orexin 1 receptor; CHO/OX1R cells, Fluo-8 calcium fluorescence, orexin A; inhibition, % at 5 µM; 330,000 compounds, 0.43% hits;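 active = inhibition above its plate's threshold, mean inhibition of all tested compounds on the plate plus 3 SD, cut at about 37% in these data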;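 note: 0% = orexin A challenge wells and 100% = SB-334867-A antagonist wells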
Target sequence (O43613 whole entry, looked up): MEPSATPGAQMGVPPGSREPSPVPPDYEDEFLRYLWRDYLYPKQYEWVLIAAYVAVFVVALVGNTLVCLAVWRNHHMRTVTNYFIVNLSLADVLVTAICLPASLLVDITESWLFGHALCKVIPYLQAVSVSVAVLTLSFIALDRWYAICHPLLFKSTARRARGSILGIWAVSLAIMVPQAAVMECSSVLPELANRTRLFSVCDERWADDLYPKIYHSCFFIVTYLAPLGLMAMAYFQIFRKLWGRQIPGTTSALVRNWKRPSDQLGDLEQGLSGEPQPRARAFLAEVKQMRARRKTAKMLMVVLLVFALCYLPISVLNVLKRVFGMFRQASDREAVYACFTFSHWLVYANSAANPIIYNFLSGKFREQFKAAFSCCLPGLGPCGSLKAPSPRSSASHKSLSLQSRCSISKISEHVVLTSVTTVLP
OX1R antag-2: OX1R (human) antagonism. O43613. OX1R-expressing cells, FRET antagonist read-out. inhibition, % at 6.6 µM. 330,000 compounds, 1.8% hits. AID 485270; in the data active = inhibition mostly above about 38%, no sharp cut-off; inactive = mostly below about 40%;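 note: 0% = agonist challenge alone and 100% = reference antagonist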
TAAR1 agonist: human TAAR1 agonism; Q96RJ0; CHO RD-HGA16 TAAR1, Fluo-8 calcium fluorescence; vehicle wells 0%, saturating PEA agonist 100%; activation, % at 3 µM; 360,000 compounds, 0.99% hits; AID 624467;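 active = activation above the mean activation of all test compounds in the run plus 3 SD, cut at about 38% in these data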
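Test system: RD-HGA16 (CHO) cells co-expressing Gα16 and hTAAR1 | Doses: Single dose, 3 µM | Schedule: 17-24 h seeding, 75 min 37 °C dye, 30 min RT | Evaluation: % activation from peak over basal fluorescence ratio, DMSO-to-PEA scaled | Technique: Kinetic Fluo-8 calcium fluorescence | Benchmarks: Low control DMSO, high control PEA (EC100)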
CHO parental Ca: signal in parental CHO cells, OX1R antagonist counter-screen; inhibition, % at 5.6 µM; parental CHO-K1, ATP-induced calcium, Fluo-8 fluorescence; 330,000 compounds, 0.63% hits; AID 463079;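 active = inhibition above that plate's mean sample inhibition plus 3 SD, cut at about 26% in these data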;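 note: 0% = ATP-challenged DMSO wells and 100% = DMSO wells without ATP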
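Test system: untransfected parental CHO cell line; also added: ATP stimulus; dosing: 5.6 µM, single dose; signal: calcium-sensitive Fluo-8 fluorescence; measure: percent inhibition of ATP-evoked calcium rise, normalized to controls; benchmarks: low control ATP plus DMSO, high control DMSO only; replication: one well per compound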
TAAR1 ag conf: human TAAR1 agonism, confirmed; shares compounds with TAAR1 agonist; CHO RD-HGA16 TAAR1, Fluo-8 calcium fluorescence; scaled: DMSO 0%, maximal phenethylamine 100%; activation, % at 3 µM; 2,400 compounds, 82% hits; AID 651783;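 active = activation above a cutoff set at the run's mean compound activation plus 3 SD, cut at about 39% in these data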
Ga16 nonsel ag: nonselective agonist in parental cells, TAAR1 agonist counter-screen | shares compounds with TAAR1 agonist | CHO-Ga16 parental, Fluo-8 calcium fluorescence; normalized to maximal ATP response, DMSO zero | activation, % at 3 µM | 2,400 compounds, 50% hits | AID 651787;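 active = activation above the run cutoff, the mean activation over all tested wells plus 3 SD, cut at about 12% in these data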;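 note: 0% = DMSO wells and 100% = maximal ATP response on the peak over basal ratio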
TAAR1 desensitize: TAAR1 response desensitization, agonist counter-screen | CHO RD-HGA16 hTAAR1, Fluo-8 calcium, beta-PEA response inhibition | inhibition, % at 3 µM | shares compounds with TAAR1 agonist | 2,400 compounds, 46% hits | AID 651951;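 active = inhibition above the run cutoff, the mean inhibition of all test compounds plus 3 SD, cut at about 49% in these data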;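 note: beta-PEA stimulus applied at its EC80; loss of beta-PEA calcium signal after compound pretreatment read as receptor desensitization; 0% = DMSO with beta-PEA at EC80 and 100% = DMSO alone without agonist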
Ga16 nonsel ant: nonselective Ga16 antagonism, counter-screen; CHO-Ga16 ATP-induced calcium, Fluo-8 fluorescence; 2,400 compounds, 39% hits; inhibition, % at 3 µM; AID 651952; shares compounds with TAAR1 agonist;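 active = inhibition above the plate's mean compound inhibition plus 3 SD, computed per plate, cut at about 22% in these data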;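 note: 0% = EC80 ATP with DMSO and 100% = DMSO wells without ATP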
An asterisk follows results filed as active; x = not tested or not shown.

SMILES	TAAR1 antag	OX1R antag-1	OX1R antag-2	TAAR1 agonist	CHO parental Ca	TAAR1 ag conf	Ga16 nonsel ag	TAAR1 desensitize	Ga16 nonsel ant
COP(=O)(OC)Oc1ccc(C(O)C(Cl)(Cl)Cl)cc1 (stereo not drawn)	21	6	1	3	-2	x	x	x	x
CCOc1ccc(-n2c(O)c(/C=C3\C=Nc4ccccc43)c(=O)[nH]c2=O)cc1	-4	-23	11	14	-5	x	x	x	x
COc1ccc(C(=O)C2CN(C)CC2c2ccc(Cl)cc2)cc1 (stereo not drawn)	-7	-26	12	12	-21	x	x	x	x
Nc1c([N+](=O)[O-])cc(F)c(N2CCNCC2)c1Br	-1	-9	55	10	-6	x	x	x	x
CN(C)C(Cc1ccccc1)C(=O)c1ccccc1 (stereo not drawn)	-12	-12	12	6	-21	x	x	x	x
COc1ccccc1CCNCc1ccc(OC)c(OC)c1OC	55*	-21	0	62*	-25	85*	3	74*	0
COC(=O)C1=C(c2ccc(F)cc2OCc2ccccc2)C[C@@H]2CC[C@H]1N2C(=O)NCc1ccc(F)cc1	42	-3	13	9	-24	x	x	x	x
Cc1ccc(N2C(=O)NC(=O)/C(=C\C=C\c3ccco3)C2=O)cc1C	35	-7	11	54*	-3	76*	48*	69*	29*
COc1cccc(CNCCc2cccc(F)c2)c1OC	-10	-36	4	66*	-15	77*	1	44	9
Cc1ccc(N2C(=O)NC(=O)/C(=C\C=C\c3ccco3)C2=O)cc1	39	-5	10	33	-8	x	x	x	x
Cn1cccc1CNCCc1ccc(F)cc1	32	-24	11	49*	-11	82*	9	54*	7
COc1ccc(NP(=O)(Nc2ccc(OC)cc2)Oc2ccccc2)cc1	28	-18	9	5	-8	x	x	x	x
Cc1nc2ccccc2c(=O)n1-c1c(Cl)cccc1Cl	-19	x	x	-2	x	x	x	x	x
O=C(NCC1=C(c2cccc3ccccc23)C[C@@H]2CC[C@H]1N2Cc1ccco1)c1ccc([N+](=O)[O-])cc1	-20	x	x	0	x	x	x	x	x
CNc1ccc2oc(C[C@H]3O[C@@]4(CC[C@H]3C)O[C@H]([C@H](C)C(=O)c3ccc[nH]3)[C@H](C)C[C@H]4C)nc2c1C(=O)O	106*	67*	20	198*	59*	184*	146*	107*	101*
CN1CC(C(=O)c2ccccc2)C(c2ccccc2)C1 (stereo not drawn)	-31	-33	13	55*	-12	76*	3	28	7
O=C(NN=Cc1ccc(N(CCCl)CCCl)cc1)c1cccnc1	12	x	x	3	x	x	x	x	x
CN1CC[C@@]2(C)c3cc(O)ccc3N(C)[C@@H]12	-35	x	x	3	x	x	x	x	x
CNC(C)Cc1ccccc1 (stereo not drawn)	66*	-4	2	63*	-11	94*	19*	83*	9
CSCCC(c1nnnn1C1CCCCC1)N1CCC2(CC1)C(=O)NCN2c1ccccc1 (stereo not drawn)	-6	x	x	2	x	x	x	x	x
O=C(NCCN1CCC2(CC1)C(=O)NCN2c1ccccc1)c1ccc(F)cc1	100*	x	x	98*	x	63*	50*	95*	79*
COc1cc2c(c(OC)c1)C(=O)OC(C)CCCC(=O)CCCCC2 (stereo not drawn)	8	-22	21	-1	-24	x	x	x	x
CC(Cc1ccccc1Sc1ccccc1)N(C)C (stereo not drawn)	9	-19	-1	48*	-24	70*	2	12	10
CC1OC(NCCc2ccccc2)C(O)C(O)C1O (stereo not drawn)	x	-13	8	x	-7	x	0	x	2
CC1(C)OC(c2ccccc2)=C/C(=C/C=C2C(=O)NC(=O)NC2=O)O1	70*	22	25	98*	6	10	21*	31	33*
SMILES	TAAR1 antag	OX1R antag-1	OX1R antag-2	TAAR1 agonist	CHO parental Ca	TAAR1 ag conf	Ga16 nonsel ag	TAAR1 desensitize	Ga16 nonsel ant
O=C1NC(=O)C(=Cc2ccc(-c3ccc(F)cc3O)o2)C(=O)N1	85*	-13	25	105*	-1	109*	61*	88*	68*
Cc1ccccc1CCNCc1cc2cccc(C)c2[nH]c1=O	86*	-54	8	108*	-15	112*	17*	98*	7
Fc1ccc(CCNCc2ccccc2Cl)cc1	-18	-14	7	64*	-15	62*	8	24	6
O=C(NCCN1CCC2(CC1)C(=O)NCN2c1ccccc1)c1ccc2ccccc2c1	105*	x	x	112*	x	91*	66*	107*	101*
COc1ccc(CCNCc2ccncc2)cc1	0	-17	12	46*	-17	67*	3	28	5
COc1cccc(C)c1NC1=NCCO1	61*	x	x	87*	x	92*	1	87*	-3
O=C(Nc1ccc(F)c([N+](=O)[O-])c1)N1C[C@H]2C[C@@H](C1)c1cccc(=O)n1C2	-23	-9	21	3	-9	x	x	x	x
COc1cc(O)cc2c1C(=O)O[C@@H](C)CCCC(=O)CCCCC2	19	-24	10	62*	-19	30	10	10	18
CN1CC(C(=O)c2ccc(Cl)cc2)C(c2ccccc2F)C1 (stereo not drawn)	-8	-18	4	45*	-26	74*	5	34	13
C[C@@H]1CN([C@H](C)CO)C(=O)CCCn2cc(nn2)CO[C@H]1CN(C)C(=O)Oc1cccc2ccccc12	11	x	x	0	x	x	x	x	x
CCN1CCN(c2ccc([N+](=O)[O-])cc2C=C2C(=O)NC(=O)NC2=O)CC1	10	0	46	2	-5	x	x	x	x
CCCCCn1c(=O)c(C(=O)Nc2ccccc2S(N)(=O)=O)c(O)c2ccccc21	-7	-25	35	4	-25	x	x	x	x
O=C(Nc1cc(Cl)cc(Cl)c1)N1Cc2ccccc2-n2nncc2C1	1	x	x	4	x	x	x	x	x
CCOC(=O)c1cc2ccccc2n1C1CCN(Cc2ccccc2)CC1	-32	x	x	2	x	x	x	x	x
O=c1c2ccccc2nc(CNc2ccccc2)n1-c1ccccc1	-36	-33	7	0	-25	x	x	x	x
O=C(NCCN1CCC2(CC1)C(=O)NCN2c1ccccc1)c1ccc(Cl)cc1	105*	x	x	108*	x	92*	72*	106*	100*
COc1cc(CCN)ccc1O	31	-10	9	90*	-9	87*	4	67*	7
O=Cc1c(C(=O)O)n(Cc2ccccc2F)c2ccccc12	-14	-23	-3	1	-8	x	x	x	x
CN1C[C@H](CO)C[C@@H]2c3cccc4[nH]cc(c34)C[C@H]21	1	-11	2	42*	-6	57*	0	20	-4
